In one series the test system is Aspergillus niger. The experiment in a line: Antifungal activity against Aspergillus niger ATCC 16404. Format: functional.
A further series concerns Pseudomonas aeruginosa. The experiment in a line: Antibacterial activity against Pseudomonas aeruginosa ATCC 2785. The series is classed as functional.
The test system of another series is Candida albicans. The experiment in a line: Antifungal activity against Candida albicans ATCC 10231. Format: functional.
The test system of a further series is Bacillus subtilis. The experiment in a line: Antibacterial activity against Bacillus subtilis ATCC 6633. Format: functional.
A further series relates to Trichophyton rubrum. The experiment in a line: Antifungal activity against Trichophyton rubrum ATCC 10218.
Series [1] concerns AGS. The experiment in a line: Cytotoxicity against human AGS cells at 15 to 60 umol/L after 48 hrs by MTT assay. The series is classed as cell-based. In a few lines:
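AGS gastric cells incubated with test agent at serial concentrations of 15, 30 and 60 μmol L⁻¹. Viability read by MTT assay 48 h later. Values are means ± SEM of 4–6 experiments.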

The subject of another series is Escherichia coli. The experiment in a line: Antibacterial activity against Escherichia coli ATCC 35218. The series is classed as functional.
Series [2] is described as follows: Inhibition of Escherichia coli FabH expressed after 25 mins by liquid scintillation counting.
The test system of the next series is Staphylococcus aureus. Put plainly: Antibacterial activity against Staphylococcus aureus ATCC 6538. The series is classed as functional.
In series [3] the test system is AGS. Put plainly: Inhibition of Escherichia coli-stimulated IL-8 production in human AGS cells at 15 to 60 umol/L after 12 hrs by ELISA. The series is classed as functional, cell-based. In a few lines:
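AGS gastric mucosal cells stimulated with Escherichia coli water extract to induce IL-8 production, with agent added at 15, 30 and 60 μmol L⁻¹. IL-8 released was measured in pg mL⁻¹ and compared with extract-stimulated control. Values are means ± SEM of 3–5 experiments.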

From ChEMBL document CHEMBL1155372, “Design and synthesis of novel deoxybenzoin derivatives as FabH inhibitors and anti-inflammatory agents” (Bioorg Med Chem Lett, 2010) come the findings set out here.

≈ marks a conversion by molar mass, not a printed value. Calls of active or inactive are those of the source. The calls are words filed in the database; no cut-off is given here.

With `Oc1ccc(/C(Cc2ccc(Cl)cc2)=N\c2ccc(Cl)cc2)c(O)c1`, the MIC in the series on Aspergillus niger was > 50 µg/mL; against Pseudomonas aeruginosa it was 1.56 µg/mL (≈ 4.2 µM); against Candida albicans, > 50 µg/mL; against Bacillus subtilis, 25 µg/mL (≈ 67.2 µM); in the series on Trichophyton rubrum, > 50 µg/mL; with Escherichia coli it was 0.78 µg/mL (≈ 2.1 µM). This molecule returned an MIC with Staphylococcus aureus of 25 µg/mL (≈ 67.2 µM). For the same molecule, the Activity result in the series with AGS [1] is recorded as “Non-toxic”. The same molecule yielded a concentration for half-maximal inhibition (IC50) in series [2] of 1.8 µM.
In the case of `CC(=O)Oc1ccccc1C(=O)O` [ASPIRIN], the Activity entry with AGS [1] is given as “Non-toxic”. Moreover, the inhibition result in the series with AGS [3] is “Active”.
`Cc1ccc(/N=C(/Cc2ccc(F)cc2)c2ccc(O)c(O)c2O)cc1`: the MIC was > 50 µg/mL against Aspergillus niger; 50 µg/mL (≈ 142 µM) in the series with Pseudomonas aeruginosa; > 50 µg/mL in the series with Candida albicans; 50 µg/mL (≈ 142 µM) in the series on Bacillus subtilis; > 50 µg/mL in the series on Trichophyton rubrum; 50 µg/mL (≈ 142 µM) in the series with Escherichia coli. For the same molecule, the lowest concentration to inhibit growth in the series on Staphylococcus aureus (MIC) was 50 µg/mL (≈ 142 µM). Also, the inhibition entry in the series on AGS [3] was “inactive”.
For `Cc1ccc(/N=C(/Cc2ccc(Cl)cc2)c2ccc(O)cc2O)cc1`, the MIC against Aspergillus niger was > 50 µg/mL; against Pseudomonas aeruginosa it was 12.5 µg/mL (≈ 35.5 µM); in the series on Candida albicans it was > 50 µg/mL; in the series with Bacillus subtilis, 25 µg/mL (≈ 71.1 µM); against Trichophyton rubrum, > 50 µg/mL; with Escherichia coli, 12.5 µg/mL (≈ 35.5 µM). Also, the MIC in the series with Staphylococcus aureus was 12.5 µg/mL (≈ 35.5 µM). For the same molecule, the concentration for half-maximal inhibition (IC50) in series [2] was determined as 15.1 µM.
Take `Oc1ccc(/C(Cc2ccc(F)cc2)=N\c2ccc(Br)cc2)c(O)c1`: the MIC is > 50 µg/mL with Aspergillus niger; 6.25 µg/mL (≈ 15.6 µM) with Pseudomonas aeruginosa; > 50 µg/mL in the series with Candida albicans; 50 µg/mL (≈ 125 µM) in the series with Bacillus subtilis; > 50 µg/mL against Trichophyton rubrum; 3.12 µg/mL (≈ 7.81 µM) against Escherichia coli. In the series on Staphylococcus aureus, this molecule showed a minimal inhibitory concentration (MIC) of 50 µg/mL (≈ 125 µM). In [2], this molecule returned an IC50 of 8.3 µM.
For `Oc1ccc(/C(Cc2ccc(Cl)cc2)=N\c2ccc(Br)cc2)c(O)c1`, the MIC against Aspergillus niger is > 50 µg/mL; against Pseudomonas aeruginosa, 3.12 µg/mL (≈ 7.5 µM); in the series with Candida albicans it was > 50 µg/mL; against Bacillus subtilis, 12.5 µg/mL (≈ 30 µM); with Trichophyton rubrum, > 50 µg/mL; with Escherichia coli it was 3.12 µg/mL (≈ 7.5 µM). The MIC against Staphylococcus aureus stood at 25 µg/mL (≈ 60 µM). Moreover, the IC50 in series [2] amounted to 9.1 µM.
On to `Cc1ccc(/N=C(/Cc2ccc(F)cc2)c2ccc(O)cc2O)cc1`, for which the MIC was > 50 µg/mL in the series with Aspergillus niger; 25 µg/mL (≈ 74.5 µM) against Pseudomonas aeruginosa; > 50 µg/mL against Candida albicans; 25 µg/mL (≈ 74.5 µM) against Bacillus subtilis; > 50 µg/mL against Trichophyton rubrum; 25 µg/mL (≈ 74.5 µM) with Escherichia coli. This molecule registered an MIC against Staphylococcus aureus of 25 µg/mL (≈ 74.5 µM). In [2], this molecule came in with an IC50 of 35.3 µM.

As usually defined, the MIC is the least concentration at which growth counts as inhibited. Higher therefore signals weaker potency. What is called IC50 is the midpoint of a concentration-inhibition curve. The low end stands for inhibition by little substance, the high end for a need for much substance.
